Among the data in ChEMBL document CHEMBL2062383, “Synthesis and antibacterial activity of 6-O-(heteroaryl-isoxazolyl)propynyl 2-fluoro ketolides” (2012) are MIC, Ratio and Activity values, retold here.

SMILES strings stand for the structures. ≈ marks a conversion by molar mass, not a printed value. Calls of active or inactive are those of the source. The calls are words filed in the database; no cut-off is given here.

Assay [1] has as its system Streptococcus pneumoniae. Kind of assay: Antibacterial activity against eryhtromycin-susceptible Streptococcus pneumoniae ATCC 49619 by broth microdilution method. In kind it is functional. A digest of the protocol:
(§1)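 MIC by broth microdilution, following Clinical and Laboratory Standards Institute guidelines for S. pneumoniae and S. pyogenes.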

For assay [2], the system named is Streptococcus pneumoniae. Briefly: Antibacterial activity against Streptococcus pneumoniae 210 expressing mefA efflux pump by broth microdilution method. In kind it is functional. A digest of the protocol:
(§2)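 MIC by broth microdilution following CLSI guidelines for S. pneumoniae and H. influenzae.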
In general terms: Dilution methods test growth across graded concentrations, often in twofold steps.

In assay [3] the test system is Streptococcus pneumoniae. Briefly: Antibacterial activity against erythromycin-resistant Streptococcus pneumoniae 205 expressing ermB ribosomal methylase by broth microdilution method. Format: functional. Put shortly:
as §1

Assay [4] relates to Streptococcus pyogenes. Briefly: Antibacterial activity against erythromycin-resistant Streptococcus pyogenes 1104 expressing ermB ribosomal methylase by broth microdilution method. In kind it is functional. A digest of the protocol:
as §1

In assay [5] the test system is Haemophilus influenzae. Kind of assay: Antibacterial activity against Haemophilus influenzae ATCC 43095 by broth microdilution method. In kind it is functional. A digest of the protocol: as §2
Assay [6] concerns Streptococcus pneumoniae. Kind of assay: Ratio of clarithromycin MIC to compound MIC for eryhtromycin-susceptible Streptococcus pneumoniae ATCC 49619. Format: functional.
Assay [7] concerns Haemophilus influenzae. Briefly: Ratio of clarithromycin MIC to compound MIC for Haemophilus influenzae ATCC 43095. In kind it is functional.
The subject of assay [8] is Streptococcus pneumoniae. Kind of assay: Antibacterial activity against erythromycin-resistant Streptococcus pneumoniae 1101 expressing ermB ribosomal methylase infected in po dosed CBA/JN mouse assessed as decrease in bacterial count in lungs administered QD 1 day post-inoculation for 2 days measured after 1 day. In kind it is functional, organism-based. A digest of the protocol: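 Five-week-old male CBA/JN mice were inoculated intranasally with erm(B) S. pneumoniae 1101 at 5.5×10^4 CFU/mouse. Oral dosing once daily started the day after inoculation and continued for 2 days. Lung bacterial counts were taken the day after the last dose. Data are given as mean ± S.E., with Steel's test versus untreated control.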

For assay [9], the system named is Haemophilus influenzae. Briefly: Antibacterial activity against Haemophilus influenzae ATCC 43095 infected in po dosed ICR mouse assessed as decrease in bacterial count in lungs administered QD 1 day post-inoculation for 2 days measured after 1 day. Format: functional, organism-based. Put shortly: (§3)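 Four-week-old male ICR mice were inoculated intratracheally with 5.2×10^6 CFU/mouse. Oral dosing began the day after inoculation, once daily for 2 days. Lung bacterial counts were taken the day after the last dose and are given as mean ± S.E. versus untreated control, with Steel's test.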

For assay [10], the system named is Streptococcus pneumoniae. Kind of assay: Antibacterial activity against erythromycin-resistant Streptococcus pneumoniae 1101 expressing ermB ribosomal methylase by broth microdilution method. Format: functional. A digest of the protocol: as §1
Assay [11] concerns Haemophilus influenzae. Kind of assay: Antibacterial activity against Haemophilus influenzae ATCC 43095 infected in ICR mouse assessed as decrease in bacterial count in lungs at 50 mg/kg, po administered QD 1 day post-inoculation for 2 days measured after 1 day. Format: functional, organism-based. The arrangement: dose 50 mg/kg. A digest of the protocol: as §3

With `CC[C@H]1OC(=O)[C@H](C)[C@@H](O[C@H]2C[C@@](C)(OC)[C@@H](O)[C@H](C)O2)[C@H](C)[C@@H](O[C@@H]2O[C@H](C)C[C@H](N(C)C)[C@H]2O)[C@](C)(OC)C[C@@H](C)C(=O)[C@H](C)[C@@H](O)[C@]1(C)O` [CLARITHROMYCIN], the MIC in assay [1] was 0.03 µg/mL (≈ 0.0401 µM); in [2], 2 µg/mL (≈ 2.67 µM); in [3], more than 128 µg/mL; in assay [4], more than 128 µg/mL; in assay [5], 4 µg/mL (≈ 5.35 µM).

Take `CC[C@H]1OC(=O)[C@@](C)(F)C(=O)[C@H](C)[C@@H](O[C@@H]2O[C@H](C)C[C@H](N(C)C)[C@H]2O)[C@](C)(OCC#Cc2cc(-c3ncccn3)no2)C[C@@H](C)C(=O)[C@H](C)[C@H]2NC(=O)O[C@@]21C`: the MIC in assay [1] came out at 0.008 µg/mL (≈ 0.01 µM); in assay [2], 0.03 µg/mL (≈ 0.0375 µM); in assay [3], 0.008 µg/mL (≈ 0.01 µM); in [4] it was 2 µg/mL (≈ 2.5 µM); in assay [5] it was 2 µg/mL (≈ 2.5 µM); in [10], 0.016 µg/mL (≈ 0.02 µM). The Ratio in [6] amounted to 4; in assay [7], 2. Also, the Activity result in [8] and in [9] was “Dose-dependent effect” throughout.

With `CC[C@H]1OC(=O)[C@@](C)(F)C(=O)[C@H](C)[C@@H](O[C@@H]2O[C@H](C)C[C@H](N(C)C)[C@H]2O)[C@](C)(OCC#Cc2cc(-c3cccnn3)no2)C[C@@H](C)C(=O)[C@H](C)[C@H]2NC(=O)O[C@@]21C`, the MIC in [1] turned out to be 0.008 µg/mL (≈ 0.01 µM); in [2], 0.03 µg/mL (≈ 0.0375 µM); in assay [3], 0.008 µg/mL (≈ 0.01 µM); in assay [4], 1 µg/mL (≈ 1.25 µM); in [5], 2 µg/mL (≈ 2.5 µM); in assay [10] it was 0.016 µg/mL (≈ 0.02 µM). For the same molecule, the Ratio in assay [6] is listed as 4; in [7], 2. The Activity entry in assay [8] and in assay [9] was “Dose-dependent effect” each time. The result in [11] was Active.

On to `CC[C@H]1OC(=O)[C@@](C)(F)C(=O)[C@H](C)[C@@H](O[C@@H]2O[C@H](C)C[C@H](N(C)C)[C@H]2O)[C@](C)(OCC#Cc2cc(-c3cnc(N)nc3)no2)C[C@@H](C)C(=O)[C@H](C)[C@H]2NC(=O)O[C@@]21C`, for which the MIC stood at 0.008 µg/mL (≈ 0.00982 µM) in assay [1]; 0.03 µg/mL (≈ 0.0368 µM) in assay [2]; 0.008 µg/mL (≈ 0.00982 µM) in assay [3]; 0.06 µg/mL (≈ 0.0736 µM) in assay [4]; 2 µg/mL (≈ 2.45 µM) in assay [5]; 0.008 µg/mL (≈ 0.00982 µM) in [10]. In addition, the Ratio in assay [6] came out at 4; in assay [7], 2. For the same molecule, the Activity entry in [8] and in [9] was “Dose-dependent effect” in each case.

With `CC[C@H]1OC(=O)[C@H](C)[C@@H](O[C@H]2C[C@@](C)(OC)[C@@H](O)[C@H](C)O2)[C@H](C)[C@@H](O[C@@H]2O[C@H](C)C[C@H](N(C)C)[C@H]2O)[C@](C)(O)C[C@@H](C)CN(C)[C@H](C)[C@@H](O)[C@]1(C)O` [AZITHROMYCIN], the MIC in [1] was 0.06 µg/mL (≈ 0.0801 µM); in [2] it was 2 µg/mL (≈ 2.67 µM); in [3], more than 128 µg/mL; in assay [4] it was more than 128 µg/mL; in assay [5] it was 0.5 µg/mL (≈ 0.668 µM).
